Assay outcomes (PubChem)
SENP8 block-1 = blocks the human protease SENP8; Q96LD8; purified SENP8, Z-RLRGG-aminoluciferin cleavage, luminescence; inhibition, % at 10 µM; 330,000 compounds, 1.2% hits; AID 2540; in the data active = inhibition above about 50%
SENP6 inh = inhibitors of human SENP6 protease; Q9GZR1; Recombinant SENP6 catalytic domain, aminoluciferin luminescence; inhibition, % at 10 µM; 330,000 compounds, 1.8% hits;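 active = inhibition above about 50% at the single tested dose, limit read from the data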;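 also: plate controls were DMSO wells with enzyme for no effect and DMSO wells lacking enzyme for full effect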
SENP1 inh = blocks the human SENP1 SUMO protease catalytic domain | 360,000 compounds, 0.21% hits | inhibition, % at 10 µM | recombinant SENP1 catalytic domain, CyPet-SUMO1-YPet FRET cleavage;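 active = inhibition at least 30% at 10 µM, raw YFP signal under a set limit, fluorescence ratio 0.5 to 1.5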;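 also: 0% = enzyme with DMSO and 100% = no enzyme wells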
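material = recombinant human SENP1 catalytic domain, His6-tagged | quantity = 20 pM enzyme | reagent = 25 nM SUMO1 FRET substrate | compound dosing = 10 µM single point, 0.5% DMSO | timing = 50 min enzyme reaction, room temperature, light-protected | detection = FRET, CFP and YFP emission | control set = no-enzyme low, enzyme-DMSO high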
SENP7 inh = inhibitors of human SENP7 protease; Q9BQF6; recombinant SENP7, Z-RLRGG-aminoluciferin luminescence, 40 min; inhibition, % at 5 µM; 330,000 compounds, 1.5% hits;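 active = inhibition above about 50% at the single test dose, limit read from the data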;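 also: plate controls were DMSO with enzyme for no effect and no enzyme buffer wells for full effect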
Apaf1 inhib = inhibitors of human Apaf-1 apoptosome. O14727. reconstituted apoptosome caspase-3 activity, DEVD-Rh110 fluorescence. inhibition, % at 20 µM. 330,000 compounds, 0.71% hits. AID 489030; active = inhibition of at least 40% at 20 µM;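 also: plate controls were DMSO wells for no effect and DEVD-CHO caspase inhibitor wells for full effect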
Target sequence (O14727 whole entry, looked up): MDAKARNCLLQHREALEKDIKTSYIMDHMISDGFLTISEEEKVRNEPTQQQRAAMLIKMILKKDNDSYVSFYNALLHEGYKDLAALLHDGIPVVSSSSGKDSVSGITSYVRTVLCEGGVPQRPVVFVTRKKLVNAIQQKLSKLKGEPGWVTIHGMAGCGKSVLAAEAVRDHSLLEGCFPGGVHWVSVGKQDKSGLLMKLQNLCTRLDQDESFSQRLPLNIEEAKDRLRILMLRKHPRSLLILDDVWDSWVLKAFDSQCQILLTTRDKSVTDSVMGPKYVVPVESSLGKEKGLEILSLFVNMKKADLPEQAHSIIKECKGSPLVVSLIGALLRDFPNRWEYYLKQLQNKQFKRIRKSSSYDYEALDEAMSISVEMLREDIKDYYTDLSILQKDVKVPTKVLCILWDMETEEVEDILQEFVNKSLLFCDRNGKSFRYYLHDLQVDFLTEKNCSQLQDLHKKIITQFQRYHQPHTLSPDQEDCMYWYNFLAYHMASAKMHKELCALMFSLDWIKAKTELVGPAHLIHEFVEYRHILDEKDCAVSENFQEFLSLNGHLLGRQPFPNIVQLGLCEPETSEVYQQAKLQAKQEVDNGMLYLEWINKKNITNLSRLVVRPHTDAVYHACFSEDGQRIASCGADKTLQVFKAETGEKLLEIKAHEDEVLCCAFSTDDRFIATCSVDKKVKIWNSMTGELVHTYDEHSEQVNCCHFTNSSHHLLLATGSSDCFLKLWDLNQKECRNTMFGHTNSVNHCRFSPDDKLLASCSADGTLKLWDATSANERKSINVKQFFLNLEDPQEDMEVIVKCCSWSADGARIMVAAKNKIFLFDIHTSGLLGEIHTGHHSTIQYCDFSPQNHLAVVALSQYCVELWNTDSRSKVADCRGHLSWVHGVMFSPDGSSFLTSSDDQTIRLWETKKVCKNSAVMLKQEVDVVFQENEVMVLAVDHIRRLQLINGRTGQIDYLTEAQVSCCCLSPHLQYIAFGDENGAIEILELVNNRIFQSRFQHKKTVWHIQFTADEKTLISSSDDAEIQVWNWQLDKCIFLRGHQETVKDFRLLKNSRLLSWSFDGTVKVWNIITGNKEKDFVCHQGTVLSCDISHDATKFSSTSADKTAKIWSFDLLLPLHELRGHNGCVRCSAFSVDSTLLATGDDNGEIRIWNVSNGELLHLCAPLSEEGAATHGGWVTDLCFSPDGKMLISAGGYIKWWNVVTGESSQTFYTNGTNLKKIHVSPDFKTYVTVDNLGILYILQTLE
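Assay system – apoptosome proteins · Medium – Hepes buffer, pH 7.5 · Also added – cytochrome c with DEVD-Rh110 · Timing – 30 min compound preincubation, 50 min activation, room temperature · Detection – Rh110 fluorescence, excitation 480 nm, emission 540 nm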
SENP8 block-2 = SENP8 (human) protease inhibition. Q96LD8. recombinant SENP8, Nedd8 substrate fluorescence. inhibition, % at 20 µM. 360,000 compounds, 0.64% hits; in the data active = inhibition mostly above about 40%, no sharp cut-off; inactive = mostly below about 27%
SENP8 confirm = human SENP8 inhibition, confirmed; inhibition, % at 12.5 µM; 6,200 compounds, 40% hits; shares compounds with SENP7 inh; Recombinant SENP8, Z-RLRGG-aminoluciferin luminescence, 60 min;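 active = mean inhibition across replicates above about 50%, limit read from the data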
SENP6 conf = human SENP6 inhibition, confirmed; shares compounds with SENP7 inh; recombinant SENP6, Z-RLRGG-aminoluciferin luminescence; inhibition, % at 12.5 µM; 6,200 compounds, 58% hits; AID 488915
SENP7 confirm = human SENP7 inhibition, confirmed; inhibition, % at 12.5 µM; recombinant SENP7, Z-RLRGG-aminoluciferin luminescence, 40 min; 6,200 compounds, 69% hits; shares compounds with SENP7 inh
Casp3 select = caspase-3 inhibition (SENP selectivity assay). shares compounds with SENP7 inh. purified caspase-3, Z-DEVD-aminoluciferin luminescence, 60 min. inhibition, % at 12.5 µM. 6,200 compounds, 60% hits;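 active = mean inhibition above about 50%, limit read from the data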;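 also: plate controls were enzyme with DMSO for no effect and wells without caspase-3 for full effect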
Luc interf = interferes with luciferase luminescence in SENP counter-screen; shares compounds with SENP7 inh; Pre-incubated SENP8/Z-RLRGG-aminoluciferin, luciferase luminescence interference; inhibition, % at 12.5 µM; 6,200 compounds, 39% hits;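 active = mean inhibition above about 50% when retested at one dose, limit read from the data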;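 also: plate controls were DMSO wells with completed reaction for no effect and substrate without enzyme for full effect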
Apaf-1 inh conf2 = confirmation of Apaf-1 inhibitors | shares compounds with Apaf1 inhib | reconstituted apoptosome, caspase-3 DEVD-Rh110 fluorescence | inhibition, % at 20 µM | 1,800 compounds, 25% hits | AID 504614;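 active = mean inhibition of at least 40% at 20 µM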;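 also: plate controls were DMSO wells for no effect and DEVD-CHO caspase inhibitor control wells for full effect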
Rh110 quench = counter-screen for Apaf-1 inhibitors: fluorescence interference. shares compounds with Apaf1 inhib. Rh110 fluorescence interference, quenched caspase reaction. activation (fluorescence interference), % at 20 µM. 1,800 tested, under 10 active;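 active = signal rise of 40% or more at 20 µM, treated as a fluorescence artifact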
Fluor interf inh = Apaf-1 inhibitor counter-screen fluorescence artifact | shares compounds with Apaf1 inhib | fluorescence interference counterscreen, Apaf-1 assay format | IC50, µM | 460 tested, under 10 active; call rule not given here
* hit, by the source's call; . = not tested or not shown. Shown are actives, neighbours in structure and some others; about 2.9% of the full set was active somewhere.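 The calls were made as follows, unless noted: active = mean inhibition above about 50% in the one-dose retest (limit read from the data); inactive = the rest.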

SMILES | SENP8 block-1 | SENP6 inh | SENP1 inh | SENP7 inh | Apaf1 inhib | SENP8 block-2 | SENP8 confirm | SENP6 conf | SENP7 confirm | Casp3 select | Luc interf | Apaf-1 inh conf2 | Rh110 quench | others
Cc1ccc(S(=O)(=O)/N=C2\C=C(Nc3ccc(O)cc3)C(=O)c3ccccc32)cc1 | 90* | 84* | 2 | 64* | 96* | 80* | 90* | 95* | 86* | 94* | 9 | 97* | 1 | Fluor interf inh=>100
O=C1C=C(Nc2ccccc2C(=O)O)c2ccccc2C1=O | 86* | 86* | -3 | 44 | 91* | 33 | -8 | 93* | 82* | 46 | 37 | 93* | -1 | Fluor interf inh=>100
O=c1[nH][nH]c2c1[C@H](CCc1cccc(Cl)c1)O[C@H](CCc1ccccc1)C2 | . | . | 1 | . | . | 17 | . | . | . | . | . | . | .
CCCCN1C(=N)N([C@@H](C)CN2CCC[C@H]2CN2C(N)=NC[C@H]2CC(C)C)C[C@H]1[C@H](C)CC | 10 | 17 | 0 | 4 | 5 | 16 | . | . | . | . | . | . | .
CC(=O)NC(=S)Nc1ccc(-c2nc3ccc(C)cc3s2)cc1 | -10 | 3 | -47 | 12 | -16 | -290 | . | . | . | . | . | . | .
COc1cccc(C(c2c(C)[nH]n(-c3ccccc3)c2=O)c2c(C)[nH]n(-c3ccccc3)c2=O)c1O | 11 | 57* | -1 | 56* | 94* | 54* | 13 | 34 | 12 | 3 | 4 | 31 | 10
Cc1cc(C)cc(NC(=S)Nc2cccc3cnccc23)c1 | 81* | 81* | -5 | 37 | 98* | -122 | 6 | 19 | 4 | -3 | -3 | 17 | -1
CC(=O)N(C1=C(N)C(=O)c2ccccc2C1=O)c1ccccc1 | 24 | 26 | 2 | 19 | 67* | 62* | . | . | . | . | . | 81* | 10 | Fluor interf inh=>100
COc1ccc(-n2c3nc4ccccc4nc3c3c(=N)oc(C)nc32)cc1 | 63* | 90* | -27 | 75* | 96* | -285 | 4 | 40 | 19 | -2 | -4 | 67* | 6 | Fluor interf inh=>100
CCCN(CC(=O)Nc1ccccc1OC)C(=O)c1cccc(S(=O)(=O)NCc2ccccc2)c1 | -3 | -9 | 0 | -17 | 17 | 10 | . | . | . | . | . | . | .
CN(C)S(=O)(=O)c1ccc(Cl)c(NC(=O)CN2C(=O)NC3(CCc4ccccc43)C2=O)c1 (stereo unspecified) | 8 | -4 | -2 | 3 | 0 | 7 | . | . | . | . | . | . | .
COc1ccccc1NC(=O)c1ccc2nc(-c3ccccc3)c(-c3ccccc3)nc2c1 | -3 | 6 | 0 | 10 | 7 | -1 | . | . | . | . | . | . | .
O=C(COC(=O)c1ccc([N+](=O)[O-])o1)NCCc1ccccc1 | -7 | 11 | -37 | 4 | 32 | -60 | . | . | . | . | . | . | .
C#CCOCCOCCOCCNc1nc(N2CCN(C(=O)CCCCCCCCCCNC(=O)[C@H]([C@@H](C)CC)n3cc(CCCCCN)nn3)CC2)nc(N2CCN(C(=O)CCCCCCCCCCNC(=O)[C@H](CCCCN)n3cc(CCCC(=O)O)nn3)CC2)n1 | -13 | -27 | 2 | 1 | 56* | 15 | . | . | . | . | . | 28 | 20
